The subject of series [1] is NCI-H460. As to the kind of experiment: Induction of cell cycle arrest in human NCI-H460 cells assessed as accumulation of cells at >4N phase at 1 micromol/L incubated for 24 hrs by propidium iodide staining based flow cytometry analysis (reference value: 1.2 %). It counts as functional. The following applies: dose 1 µmol/L, at 1 µM. In short, it runs like this: (§1)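 Cells seeded in six-well plates at densities that keep them in log growth (HDF 120,000, 60,000 or 30,000; H460 100,000, 50,000 or 25,000 per well for 24, 48 or 72 h). Treated with 1 or 3 μmol/L. Floating and adherent cells collected, ethanol-fixed, permeabilized with Triton X-100 and stained with propidium iodide. DNA content read by flow cytometry as % singlet cells.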

For series [2], the system named is HeLa. The series can be described thus: Inhibition of p53-PLK1 in human HeLa cells assessed as inhibition of p53 phosphorylation at Ser15 residue by Western blotting analysis. The note with it: dose 0.0015-30 µM. Type of series: cell-based. In short, it runs like this: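 HeLa cells with tet-inducible p53-PLK1 fusion induced overnight with 125 ng/mL doxycycline, then treated 6 h with 3-fold dilutions (30–0.00152 μmol/L). Lysates resolved on 4–12% Bis-Tris gels, transferred to nitrocellulose, probed for phospho-Ser15 p53 or total p53.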

The subject of series [3] is NCI-H460. The series can be described thus: Induction of apoptosis in human NCI-H460 cells assessed as PARP cleavage at 5 micromol/L incubated for 22 to 72 hrs by Western blotting analysis. Type of series: functional, cell-based. The following applies: dose 5.0 µmol/L, time 22-72 hrs. In short, it runs like this:
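H460 cells seeded at 320,000 per well in six-well plates and given 5 μmol/L for 22, 30, 46, 55 and 72 h. Lysed in caspase assay buffer, run on 4–12% Bis-Tris gels and immunoblotted with an anti-PARP antibody that detects both the 116-kDa intact protein and the 85-kDa fragment.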
(A western blot detects proteins with antibodies after separation by electrophoresis.)

In series [4] the test system is NHDF. The series can be described thus: Induction of cell cycle arrest in human HDF cells assessed as accumulation of cells at G1 phase at 1 micromol/L incubated for 48 hrs by propidium iodide staining based flow cytometry analysis (reference value: 72.8 %). Type of series: toxicity. The note with it: 1 µM, dose 1 µmol/L. In short, it runs like this: as §1
Series [5] is described as follows: Selectivity ratio of IC50 for cytotoxicity against human HDF cells to IC50 for anti-proliferative activity against human HeLa cells. It counts as toxicity, cell-based. The following applies: HDF cells versus HeLa cells, read-out: Ratio IC50.
The test system of series [6] is NCI-H460. As to the kind of experiment: Induction of cell cycle arrest in human NCI-H460 cells assessed as accumulation of cells at >4N phase at 1 micromol/L incubated for 48 hrs by propidium iodide staining based flow cytometry analysis (reference value: 0.9 %). Type of series: functional. The following applies: dose 1 µmol/L, at 1 µM. In short, it runs like this:
as §1
(In flow cytometry, cells or beads pass a laser one at a time.)

Series [7] deals with NHDF. As to the kind of experiment: Induction of cell cycle arrest in human HDF cells assessed as accumulation of cells at G2-M phase at 3 micromol/L incubated for 72 hrs by propidium iodide staining based flow cytometry analysis (reference value: 8.2 %). Type of series: toxicity. The note with it: 3 µM, dose 3 µmol/L. In short, it runs like this: as §1
Series [8] deals with Platelet-derived growth factor receptor beta (Homo sapiens, UniProt P09619). As to the kind of experiment: Inhibition of PDGFR1beta (unknown origin).
In series [9] the test system is HeLa. The series can be described thus: Antiproliferative activity against human HeLa cells assessed as inhibition of cell growth. Type of series: functional, cell-based.
Series [10] relates to NHDF. The series can be described thus: Induction of cell cycle arrest in human HDF cells assessed as accumulation of cells at G2-M phase at 1 micromol/L incubated for 48 hrs by propidium iodide staining based flow cytometry analysis (reference value: 14.3 %). The note with it: 1 µM, dose 1 µmol/L. It counts as toxicity. In short, it runs like this: as §1
The nature of series [11]: Selectivity ratio of IC50 for cytotoxicity against human HDF cells to IC50 for antiproliferative activity against human MCF7 cells. Type of series: toxicity, cell-based. The note with it: HDF cells versus MCF7 cells, read-out: Ratio IC50.
Series [12] deals with NHDF. The series can be described thus: Induction of cell cycle arrest in human HDF cells assessed as accumulation of cells at >4N phase at 3 micromol/L incubated for 48 hrs by propidium iodide staining based flow cytometry analysis (reference value: 3.0 %). It counts as toxicity. The note with it: 3 µM, dose 3 µmol/L. In short, it runs like this: as §1
In series [13] the test system is NCI-H460. The series can be described thus: Induction of cell cycle arrest in human NCI-H460 cells assessed as accumulation of cells at G1 phase at 1 micromol/L incubated for 48 hrs by propidium iodide staining based flow cytometry analysis (reference value: 50.9 %). Type of series: functional. The following applies: dose 1 µmol/L, at 1 µM. In short, it runs like this: as §1

The next series has as its target T1, Aurora kinase A (Homo sapiens, UniProt O14965).
T1 sequence (O14965 whole entry): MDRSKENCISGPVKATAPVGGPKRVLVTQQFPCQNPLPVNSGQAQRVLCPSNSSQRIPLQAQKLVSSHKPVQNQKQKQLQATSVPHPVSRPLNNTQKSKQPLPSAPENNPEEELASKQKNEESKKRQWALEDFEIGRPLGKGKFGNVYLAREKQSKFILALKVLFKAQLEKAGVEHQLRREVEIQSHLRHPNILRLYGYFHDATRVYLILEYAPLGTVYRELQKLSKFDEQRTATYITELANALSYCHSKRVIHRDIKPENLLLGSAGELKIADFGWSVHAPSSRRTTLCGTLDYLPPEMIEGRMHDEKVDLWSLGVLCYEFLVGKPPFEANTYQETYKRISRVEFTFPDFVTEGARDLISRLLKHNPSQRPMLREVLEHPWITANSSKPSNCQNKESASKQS
The series can be described thus: Inhibition of Aurora A (unknown origin).

For series [14], the system named is NCI-H460. As to the kind of experiment: Induction of cell cycle arrest in human NCI-H460 cells assessed as accumulation of cells at G2-M phase at 1 micromol/L incubated for 48 hrs by propidium iodide staining based flow cytometry analysis (reference value: 22.5 %). It counts as functional. The following applies: dose 1 µmol/L, at 1 µM.
Series [15] has as its system NCI-H460. As to the kind of experiment: Induction of cell cycle arrest in human NCI-H460 cells assessed as accumulation of cells at S phase at 3 micromol/L incubated for 24 hrs by propidium iodide staining based flow cytometry analysis (reference value: 23.2 %). It counts as functional. The note with it: dose 3 µmol/L, at 3 µM.

Molecules are shown by their SMILES. Calls of active or inactive are those of the source. No cut-off for these calls is given here.

Platelet-derived growth factor receptor beta, sequence (P09619 whole entry): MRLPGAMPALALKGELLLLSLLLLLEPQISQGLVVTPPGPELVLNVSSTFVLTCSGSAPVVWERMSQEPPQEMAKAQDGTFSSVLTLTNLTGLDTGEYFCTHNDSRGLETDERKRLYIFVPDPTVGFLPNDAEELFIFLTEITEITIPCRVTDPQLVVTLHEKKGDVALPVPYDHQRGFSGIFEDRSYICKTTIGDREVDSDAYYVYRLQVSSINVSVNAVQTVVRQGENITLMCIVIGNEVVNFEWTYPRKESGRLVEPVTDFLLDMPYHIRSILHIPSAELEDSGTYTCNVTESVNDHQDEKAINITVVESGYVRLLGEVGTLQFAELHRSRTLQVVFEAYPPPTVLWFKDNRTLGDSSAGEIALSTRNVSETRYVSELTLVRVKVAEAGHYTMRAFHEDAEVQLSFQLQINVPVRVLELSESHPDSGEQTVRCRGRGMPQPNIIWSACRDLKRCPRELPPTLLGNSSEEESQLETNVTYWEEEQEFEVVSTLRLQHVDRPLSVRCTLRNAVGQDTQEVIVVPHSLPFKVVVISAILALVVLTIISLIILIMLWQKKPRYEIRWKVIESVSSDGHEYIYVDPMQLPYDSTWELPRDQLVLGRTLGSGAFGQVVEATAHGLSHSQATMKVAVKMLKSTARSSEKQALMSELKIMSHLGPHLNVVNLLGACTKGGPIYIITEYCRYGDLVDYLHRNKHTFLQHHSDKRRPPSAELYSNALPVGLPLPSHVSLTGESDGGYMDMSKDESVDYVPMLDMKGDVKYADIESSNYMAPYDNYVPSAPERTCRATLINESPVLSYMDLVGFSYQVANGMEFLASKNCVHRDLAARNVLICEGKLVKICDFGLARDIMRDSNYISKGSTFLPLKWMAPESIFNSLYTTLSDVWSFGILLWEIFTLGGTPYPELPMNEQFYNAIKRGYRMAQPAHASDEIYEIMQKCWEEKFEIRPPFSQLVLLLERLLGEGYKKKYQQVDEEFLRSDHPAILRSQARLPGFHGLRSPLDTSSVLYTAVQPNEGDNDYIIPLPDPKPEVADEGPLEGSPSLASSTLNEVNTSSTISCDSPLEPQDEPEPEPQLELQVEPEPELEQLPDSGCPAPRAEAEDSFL

By IC50 is commonly meant the concentration at which inhibition is half-maximal. Take `COc1cc2ncn(-c3cc(OCc4ccccc4C(F)(F)F)c(C(N)=O)s3)c2cc1OC` [GW843682X]: the Activity turned out to be 5.1% in the series with NCI-H460 [1]; 55.3% in the series on NHDF [4]; 29% in the series with NCI-H460 [6]; 52.7% in the series on NHDF [7]; 27% in the series on NHDF [10]; 11.2% with NHDF [12]. In addition, the Activity in the series on NCI-H460 [13] turned out to be 8.9%; in the series on NCI-H460 [14], 11.2%; in the series with NCI-H460 [15], 8.4%. Besides, in the series with HeLa [2], the inhibition result was “Dose-Dependent Effect”. For the same compound, in the series on NCI-H460 [3], the outcome was Active. The selectivity ratio in series [5] and in series [11] was > 10 each time. The IC50 in series [8] came out at 160 nM; in the series with HeLa [9] it was 110 nM; on Aurora kinase A it was 4800 nM.

Source of the values: ChEMBL document CHEMBL5661972, “In vitro biological activity of a novel small-molecule inhibitor of polo-like kinase 1” (Mol Cancer Ther, 2007).
